# This is a sample that favours compounds with a hit; in the whole collection about 1.9% have one here.
# CHRM4 antagonist = human M4 muscarinic receptor antagonists, primary screen, CHO cells, Fluo-8 calcium fluorescence | CHO-hM4 cells, ACh EC80 | inhibition, % at 3 µM | hit rate 0.73% among 360,000 | AID 624125, 2012;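 active = inhibition above its plate's cutoff, the mean inhibition of sample wells plus 3 SD, cut at about 27% in these data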;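 also: 0% = acetylcholine EC80 with DMSO and 100% = DMSO without agonist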
# M5 antag = human M5 muscarinic receptor antagonists, primary screen, CHO cells, Fluo-8 calcium fluorescence. hit rate 0.59% among 360,000. Muscarinic acetylcholine receptor M5 (Homo sapiens), P08912. AID 624040, 2012. inhibition, % at 3 µM. CHO-hM5 cells, ACh EC80;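 active = inhibition above a per-plate cutoff, the mean of that plate's test compounds plus 3 SD, cut at about 27% in these data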;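 also: 0% = acetylcholine EC80 with DMSO and 100% = DMSO without agonist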
# Target sequence (P08912 whole entry, looked up): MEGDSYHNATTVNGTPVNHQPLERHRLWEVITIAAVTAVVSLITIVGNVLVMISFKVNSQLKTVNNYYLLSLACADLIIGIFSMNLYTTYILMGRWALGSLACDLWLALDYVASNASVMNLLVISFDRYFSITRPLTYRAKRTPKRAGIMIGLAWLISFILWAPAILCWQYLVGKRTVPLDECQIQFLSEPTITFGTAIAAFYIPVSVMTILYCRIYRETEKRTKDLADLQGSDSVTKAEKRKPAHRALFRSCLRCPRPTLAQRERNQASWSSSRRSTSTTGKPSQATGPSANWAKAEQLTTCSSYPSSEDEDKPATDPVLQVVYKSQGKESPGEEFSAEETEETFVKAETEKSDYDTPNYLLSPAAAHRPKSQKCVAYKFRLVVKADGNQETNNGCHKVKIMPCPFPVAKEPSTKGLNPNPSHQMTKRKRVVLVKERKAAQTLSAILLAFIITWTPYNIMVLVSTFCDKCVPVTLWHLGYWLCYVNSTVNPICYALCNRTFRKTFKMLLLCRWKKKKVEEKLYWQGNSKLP
# M5 PAM = human M5 muscarinic receptor positive allosteric modulators, primary screen, CHO-K1 cells, Fluo-8 calcium fluorescence. activation, % at 3 µM. Muscarinic acetylcholine receptor M5 (Homo sapiens), P08912. AID 624038, 2012. hit rate 0.3% among 360,000. CHO-K1 hM5, ACh EC20 PAM; 0% = ACh EC20, 100% = ACh EC100;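 active = activation above the run cutoff, the mean activation of all test compounds plus 3 SD, cut at about 18% in these data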
#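 Probe or stimulus: acetylcholine, EC20 level; Assay system: human M5 receptor in CHO-K1 cells; Schedule: compound preincubation 140 s before EC20 acetylcholine addition; Technique: intracellular calcium via Fluo-8 fluorescence; Dosing: single-point, 3 µM nominal; Read-out basis: percent activation from peak-over-basal fluorescence ratio, scaled EC20-to-EC100 acetylcholine; Repeats: one well per compound, no replicates.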
# M5 ag = human M5 muscarinic receptor agonists, primary screen, CHO-K1 cells, Fluo-8 calcium fluorescence | hit rate 0.19% among 360,000 | CHO-K1 hM5 cells; 0% DMSO wells, 100% maximal acetylcholine response | AID 624037, 2012 | activation, % at 3 µM;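 active = activation above the run's mean over test compounds plus 3 SD, cut at about 23% in these data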;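 also: signal is peak over basal fluorescence ratio across the kinetic read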
# M4 ag = human M4 muscarinic receptor agonists, primary screen, CHO-K1 cells, Fluo-8 calcium fluorescence | hit rate 0.14% among 360,000 | AID 624127, 2012 | CHO-K1 hM4/Gqi5; vehicle 0%, full acetylcholine response 100% | Muscarinic acetylcholine receptor M4 (Homo sapiens), P08173 | activation, % at 3 µM;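 active = activation above the run mean over all test wells plus 3 SD, cut at about 32% in these data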;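 also: peak over basal fluorescence ratio per well then scaled between controls; 0% = DMSO wells and 100% = acetylcholine at EC100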
# CHRM4 PAM = human M4 muscarinic receptor positive allosteric modulators, primary screen, CHO-K1 cells, Fluo-8 calcium fluorescence; Muscarinic acetylcholine receptor M4 (Homo sapiens), P08173; CHO-K1 hM4/Gqi5, ACh EC20; 0% = ACh EC20, 100% = maximal ACh; activation, % at 3 µM; hit rate 0.4% among 360,000;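 active = activation above its plate's cutoff, the mean activation of sample wells plus 3 SD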
# * marks the source's active call; other numbers are inactive results.
SMILES,CHRM4 antagonist,M5 antag,M5 PAM,M5 ag,M4 ag,CHRM4 PAM
C=C1CC(Cn2cc(Br)c(=O)[nH]c2=O)(c2ccc(-c3ccccc3)cc2)OC1=O (stereo unspecified),46*,4,-22,-3,6,-7
COc1ccccc1CCN=C(N)NS(=O)(=O)c1ccccc1F,-2,-5,1,-1,2,-1
Cc1ccc(NC(=O)c2nc(S(=O)(=O)Cc3ccccc3)ncc2Cl)cc1,46*,12,-4,-5,3,-8
C=CCCC1(C)C(=O)N(c2ccccc2)c2ccccc21 (stereo unspecified),-4,21,25*,-2,-1,-4
OC[C@H]1O[C@H](c2nc(-c3nc(-c4cccs4)no3)cs2)C[C@@H]1O,-13,-5,-1,1,2,10
O=C(Nc1cccc(F)c1)C1CCCN(S(=O)(=O)c2ccccc2)C1 (stereo unspecified),-11,14,-7,-1,12,-2
COC(=O)C[C@H]1C=C[C@@H](NC(=O)C2CC2)[C@@H](CO)O1,-2,-8,20*,1,0,2
CCOc1ccc(NS(=O)(=O)c2ccc(NC(=S)NC(C)=O)cc2)cc1,7,3,-7,25*,26,-6
CCCCN(C=O)c1c(CC)nc2ccc(C(=O)NCCCn3ccnc3)cn12,-4,-11,1,0,1,-5
O=C(CSc1nccn1-c1ncc(C(F)(F)F)cc1Cl)c1ccc(Br)cc1,-6,19,22*,-2,1,8
CCOC(=O)c1c(C)[nH]c(C(=O)CN2C(=O)C(=O)N(CC(C)C)C2=O)c1C,-6,-22,-11,0,7,-1
O=C1CSC(c2ccccc2F)N1c1ccccc1F (stereo unspecified),8,5,-2,-5,0,5
Cc1ccc(Oc2ncccc2/C=N/OCc2ccc(Cl)cc2Cl)cc1,-4,-6,2,-1,0,4
COCCNC(=O)C1(C)CCCN(C(=O)CCc2ccccc2)C1 (stereo unspecified),-7,-1,-1,0,0,10
O=C(NCCc1ccc(F)cc1)C1CCCO1 (stereo unspecified),5,7,-6,1,1,-2
CC(=O)O[C@@H]1C[C@@]2(C)[C@@H](CC[C@H]2[C@@H](C)/C=C\CC(C)C)C2=C[C@@H](O)[C@@]3(O)C[C@@H](O)[C@H](O)C[C@]3(CO)[C@]21O,19,2,-6,6,3,-9
COc1cc(C(=O)Nc2cccc(NC(=O)c3ccccc3)c2)cc(OC)c1OC,-3,30*,-25,-7,14,-11
Cc1[nH]c2ccccc2c1/C=N/NC(=O)c1cccc([N+](=O)[O-])c1,3,8,-5,-2,3,1
COC(=O)c1sccc1NC(=O)Nc1ccc(Cl)c(Cl)c1,28*,17,-12,-1,4,-19
COc1ccccc1NC(=O)Nc1nc(C(N)Cc2ccccc2)cs1 (stereo unspecified),5,11,-3,2,14,2
Cc1ccc(C(=O)CSC2=C(C#N)C(c3ccco3)CC(=O)N2)c(C)c1 (stereo unspecified),14,3,-13,47*,29,-14
Cc1cccn2c(=O)c(C=O)c(N3CCCCC3)nc12,-7,-9,20*,-2,3,13
O=C(CCn1nc(-c2ccc(Cl)cc2)c2ccccc2c1=O)NN1CCOCC1,1,10,-9,-1,2,-5
CN(CC(=O)NCCc1ccc(S(N)(=O)=O)cc1)CC(=O)Nc1ccc(Cl)c(C(F)(F)F)c1,-11,1,9,-2,-1,23*
O=C(Nc1nc2c(Br)cccc2s1)C1CC1,-14,0,-4,0,-1,2
Cc1nc(-c2ccc(C(=O)Nc3cc(S(N)(=O)=O)ccc3C)cc2)cs1,30*,0,1,-3,1,-11
